Active and inactive are the calls of the source. No cut-off for these calls is given here.
What was measured:
[1] = system: PC-3; experiment: Cytotoxicity against human PC3 cells assessed as reduction in cell viability incubated for 24 hrs by MTT assay; assay type: functional, cell-based; details: PC-3, 24 h
Method in brief: (§1)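 Cells were kept in McCoy's 5A with 10% fetal bovine serum, streptomycin and 100 units·mL⁻¹ penicillin at 37 °C under 5% CO₂/95% air. Viability was read by MTT optical density. IC50 is the concentration that lowers optical density by 50% relative to untreated cells. Values are means with SD of at least three independent determinations.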

[2] = system: HCT-116; experiment: Induction of apoptosis in human HCT116 cells assessed as increase in cleaved PARP level at 4 uM incubated for 24 hrs by Western blot method; assay type: functional, cell-based
Method in brief: (§2)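 Lysates were made in SDS buffer (2% SDS, 50 mM Tris-HCl pH 6.8) and quantified by BCA. Equal protein was run on 10% SDS-PAGE and transferred to PVDF. Membranes were blocked in 5% milk, probed overnight at 4 °C for cleaved PARP (1:1000) with GAPDH (1:5000), and detected with HRP secondary antibody and ECL.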

[3] = system: HCT-116; experiment: Inhibition of colony formation of human HCT116 cells pre-treated with 7.5 mM L-NAC for 2 hrs followed by 16 to 32 uM compound addition and further incubated for 24 hrs and measured after 10 days post dose in fresh medium by crystal violet staining based photography; assay type: functional, cell-based
Method in brief: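 HCT116 seeded at about 300 per well in 12-well plates and grown 2 h. Pre-treated 2 h with H2O, 7.5 mM L-NAC or GSH, then exposed to compound for 24 h. Colonies grown 10 days in fresh medium, stained with crystal violet and counted. Triplicate wells.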

[4] = system: HCT-116; experiment: Induction of apoptosis in human HCT116 cells assessed as late apoptotic cells level incubated for 48 hrs by Annexin V-FITC/PI staining based cytometry (reference value: 0.0%); assay type: functional
[5] = system: HCT-116; experiment: Induction of apoptosis in Bax-/- human HCT116 cells assessed as viable cells level incubated for 48 hrs by Annexin V-FITC/PI staining based cytometry (reference value: 92.9%); assay type: functional
Method in brief: (§3)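 Cells were plated at 5×10^5 per well and treated once 80% confluent. After trypsinisation and two washes in ice-cold PBS (pH 7.4), cells were stained with Annexin V-FITC and PI for 15 min at room temperature in the dark. Analysis was by flow cytometry. The legend gives vehicle or 4 µM for the p53-/- and Bax-/- lines.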

[6] = system: HCT-116; experiment: Induction of apoptosis in human HCT116 cells assessed as subG1 phase cells level at 2 uM incubated for 24 hrs by […]PI staining based cytometry (reference value: 1%); assay type: functional
Method in brief: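 Cells were treated for 24 h, then fixed in 75% ethanol at -20 °C overnight. RNA was digested with 0.2 mg/mL RNase A for 30 min at 37 °C. Cells were stained with 50 µg/mL PI for 30 min in the dark, and DNA content was read by flow cytometry.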

[7] = system: HCT-116; experiment: Cytotoxicity against human HCT116 cells assessed as reduction in cell viability incubated for 24 hrs by CCK8 assay; assay type: functional, cell-based
Method in brief: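 Cells were seeded at 3×10^4 per well, grown 24 h, then exposed to increasing concentrations for 24 h. CCK-8 reagent was added for 1 h at 37 °C and absorbance was read at 450 nm. Cells were kept in McCoy's 5A with 10% FBS, and n=3.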

[8] = system: HeLa; experiment: Cytotoxicity against human HeLa cells assessed as reduction in cell viability incubated for 24 hrs by MTT assay; assay type: functional, cell-based; method in brief: as §1
[9] = system: HCT-116; experiment: Cytotoxicity in human HCT116 cells assessed as reduction in cell viability pre-treated with 7.5 mM GSH followed by 16 to 32 uM compound addition and further incubated for 24 hrs by CCK8 assay; assay type: functional, cell-based
Method in brief: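 HCT116 cells were pretreated with H2O, 7.5 mM L-NAC or 7.5 mM GSH, then exposed to 4, 16 or 32 µM for 24 h. Viability was read by CCK-8, with 1 h reagent incubation at 37 °C and absorbance at 450 nm. n=3.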

[10] = system: HCT-116; experiment: Induction of apoptosis in p53-/- human HCT116 cells assessed as late apoptotic cells level at 4 uM incubated for 48 hrs by Annexin V-FITC/PI staining based cytometry (reference value: 0.1%); assay type: functional
Method in brief: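 HCT116 p53-/- cells (Vogelstein line) in McCoy's 5A with 10% FBS, 37 °C, 5% CO2. Seeded at 5×10^5 in 6-well plates, treated with vehicle or 4 μM at 80% confluence. After treatment, trypsinised, washed twice in ice-cold PBS pH 7.4, and stained in binding buffer with Annexin V-FITC and PI for 15 min at room temperature in the dark. Read by flow cytometry.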

[11] = system: HCT-116; experiment: Induction of apoptosis in Bax-/- human HCT116 cells assessed as necrotic cells level incubated for 48 hrs by Annexin V-FITC/PI staining based cytometry (reference value: 0.2%); assay type: functional; method in brief: as §3
[12] = system: HCT-116; experiment: Induction of apoptosis in Bax-/- human HCT116 cells assessed as increase in cleaved PARP level pre-incubated with 20 uM pan-caspase inhibitor Z-VAD-FMK for 5 hrs followed by compound addition and further incubated for 48 hrs by Western blot method; assay type: functional, cell-based
Method in brief: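 Cells were pretreated for 5 h with DMSO or 20 µM Z-VAD-FMK before compound exposure. Lysates were made in SDS buffer and quantified by BCA. Proteins were run on 10% SDS-PAGE, transferred to PVDF, and probed with cleaved PARP (1:1000) and GAPDH (1:5000) loading control, with ECL detection.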

[13] = system: HCT-116; experiment: […] of ROS generation in human HCT116 cells at 8 uM incubated for 24 hrs by H2DCFDA dye based flow cytometry; assay type: functional, cell-based
Method in brief: (§4)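 HCT116 cells pre-treated 5 h with H2O, 7.5 mM L-NAC or 7.5 mM GSH, then exposed to compound for 24 h. Cells collected, washed twice in PBS, and resuspended in serum-free McCoy's 5A with 10 nM H2DCFDA for 20 min at 37 °C in the dark. After two PBS washes, relative ROS measured by flow cytometry.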

[14] = system: HCT-116; experiment: […] of ROS generation in human HCT116 cells pre-treated with 7.5 mM L-NAC for […] followed by 8 uM compound addition and further incubated for 24 hrs by H2DCFDA dye based flow cytometry; assay type: functional, cell-based; method in brief: as §4
[15] = system: HCT-116; experiment: Induction of apoptosis in human HCT116 cells assessed as early apoptotic cells level at 2 uM incubated for 24 hrs by Annexin V-FITC/PI staining based cytometry (reference value: 1.3%); assay type: functional
[16] = system: HCT-116; experiment: Inhibition of colony formation of Bax-/- human HCT116 cells at 4 to 16 uM incubated for 24 hrs by crystal violet staining based photography; assay type: functional, cell-based
Method in brief: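 Cells (HCT116, RKO, HCT116 p53-/-, HCT116 Bax-/-) seeded at 300 per well in 12-well plates for 48 h, then treated 24 h. Drug medium replaced with fresh medium; about 10 days later colonies stained 15 min with crystal violet, photographed and counted. Run in triplicate.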

[17] = system: MCF7; experiment: Cytotoxicity against human MCF7 cells assessed as reduction in cell viability incubated for 24 hrs by MTT assay; assay type: functional, cell-based; details: MCF7, 24 h; method in brief: as §1
[18] = system: HCT-116; experiment: Induction of apoptosis in p53-/- human HCT116 cells assessed as increase in cleaved PARP level at 4 to 16 uM by Western blot method; assay type: functional, cell-based; method in brief: as §2
[19] = system: HCT-116; experiment: Induction of apoptosis in human HCT116 cells assessed as necrotic cells level at 2 uM incubated for 24 hrs by Annexin V-FITC/PI staining based cytometry (reference value: 1.6%); assay type: functional

Structure (SMILES): CCN(CC)CCCNC(=O)c1cn(CCCc2ccccc2)c2cc(Cl)ccc2c1=O.Cl
- IC50 [1]: 6.41 µM
- Activity [2]: Active
- inhibition [3]: inactive
- Activity [4]: 3.2%
- Activity [5]: 65.1%
- Activity [6]: 6.5%
- growth inhibition (GI) [7]: Dose-dependent effect
- IC50 ([7]; HCT-116, 24 h): 5.79 µM
- IC50 [8]: 3.52 µM
- Activity [9]: inactive
- Activity [10]: 1.3%
- Activity [11]: 0.2%
- Activity [12]: inactive
- inhibition [13]: Active
- inhibition [14]: inactive
- Activity [15]: 18.2%
- inhibition [16]: Active
- IC50 [17]: 5.02 µM
- Activity [18]: Active
- Activity [19]: 1%
